Screening results deposited in PubChem by several laboratories.
CendR NRP1 mod = alters CendR peptide binding to human NRP-1. O14786. FAM-RPARPAR peptide binding to NRP-1, fluorescence polarization. inhibition, % at 25 µM. hit rate 0.85% among 360,000. AID 602438;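 active = inhibition or corrected inhibition above about 18%, plus a signal ratio from 0.5 to 1.5, limit read from the data, passing the limit was not always enough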
Target sequence (O14786 whole entry, looked up): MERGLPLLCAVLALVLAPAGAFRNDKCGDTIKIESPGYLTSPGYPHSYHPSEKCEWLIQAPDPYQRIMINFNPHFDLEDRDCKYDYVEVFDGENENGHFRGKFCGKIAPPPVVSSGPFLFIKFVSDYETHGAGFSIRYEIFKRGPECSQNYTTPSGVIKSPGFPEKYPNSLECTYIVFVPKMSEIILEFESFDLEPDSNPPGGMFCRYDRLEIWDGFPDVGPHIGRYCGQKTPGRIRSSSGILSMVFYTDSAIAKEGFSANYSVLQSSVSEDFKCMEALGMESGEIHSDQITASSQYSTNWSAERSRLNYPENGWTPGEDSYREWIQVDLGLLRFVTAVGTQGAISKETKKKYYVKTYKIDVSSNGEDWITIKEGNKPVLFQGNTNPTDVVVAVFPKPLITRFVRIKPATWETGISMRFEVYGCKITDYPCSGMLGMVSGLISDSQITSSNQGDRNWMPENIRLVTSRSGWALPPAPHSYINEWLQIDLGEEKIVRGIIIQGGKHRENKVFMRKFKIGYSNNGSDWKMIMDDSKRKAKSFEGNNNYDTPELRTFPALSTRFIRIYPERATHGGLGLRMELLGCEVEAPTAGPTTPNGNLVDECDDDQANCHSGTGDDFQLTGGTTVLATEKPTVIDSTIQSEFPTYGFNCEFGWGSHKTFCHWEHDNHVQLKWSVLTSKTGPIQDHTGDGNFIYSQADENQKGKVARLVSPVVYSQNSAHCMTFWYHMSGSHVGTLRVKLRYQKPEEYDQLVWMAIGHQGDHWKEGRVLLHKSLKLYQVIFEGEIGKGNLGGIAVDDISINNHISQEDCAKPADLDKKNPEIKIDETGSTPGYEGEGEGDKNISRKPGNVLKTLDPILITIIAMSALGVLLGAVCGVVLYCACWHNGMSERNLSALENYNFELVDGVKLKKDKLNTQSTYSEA
Tn7 DDE FP = inhibitors of Tn7 peptide binding to human fibrin DD(E) | FP displacement of FITC-Tn7 peptide from fibrin DD(E); 0% = median of compound wells per plate | hit rate 0.13% among 370,000 | P02675 | inhibition, % at 8.3 µM | AID 720508;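 active = inhibition above the mean of compounds falling within the control limits plus 3 SD of them, cut at about 14% in these data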
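Test system: human clot-derived fibrin DD(E) complex / Quantity: 2 µM final DD(E) protein / Incubation: 10 min plus 3 h, room temperature / Measured by: fluorescence polarization / Benchmarks: high control of 10 µM Aha-Tn7 peptide / Replicates: singlicate testing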
Tn6 DDE FP = DD(E)-Tn6 binding inhibition, primary FP screen; hit rate 0.21% among 370,000; AID 720509; P02675; Fibrin DD(E) TRITC-Tn6 fluorescence polarization displacement; inhibition, % at 8.3 µM;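 active = inhibition above a per-campaign cutoff: mean of compounds within control limits plus 3 SD, cut at about 15% in these data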
aDG glyco act = increases alpha dystroglycan glycosylation; AID 624168; Pro5-aDG cells, alpha-DG glycosylation AlphaScreen (IIH6); 0% Pro5, 100% B10-LARGE cell signal; hit rate 0.22% among 360,000; activation, % at 10 µM;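 active = activation of at least 8% versus controls, or a plate z-score of at least 8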;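 note: Pro5 are CHO cells carrying HIG-tagged alpha-DG that lacks glycosylation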
Numbers stand for hits; – = inactive; · = no result given; ! = repeats disagree. This is a sample that favours compounds with a hit; in the whole collection about 1.3% have one here.

SMILES	CendR NRP1 mod	Tn7 DDE FP	Tn6 DDE FP	aDG glyco act
COc1ccc(NC(=O)CCn2c(=S)[nH]c3ccccc3c2=O)cc1Cl	–	–	–	–
CCOC(=O)Cn1c(=O)n(Cc2ccco2)c(=O)c2ccc(C(=O)NC3CCCC3)cc21	32.9	–	–	–
CCCC(=Nc1ccccc1)C1=C(O)C(C(=O)OC)C(C)(C)CC1=O (configuration not stated)	–	–	–	–
N#Cc1c2ccc(O)cc2n2ccccc12	31.3	–	–	–
COc1ccc(-n2nc(C(=O)NCC(=O)NCc3cccc(F)c3)c3ccccc3c2=O)cc1Cl	–	–	–	–
CCc1nnc(NC(=O)CSc2nnc(CCc3nc4ccccc4[nH]3)n2C)s1	19	–	–	–
O=C(O)c1ccc(CSc2nnc(SCc3ccccc3)s2)cc1	–	–	–	–
Cc1cc(/C=C(\C#N)C(=O)OCC#N)c(C)n1CC(C)C	33	–	–	–
O=c1[nH][nH]c2cc(=O)n(-c3cccc(C(F)(F)F)c3)nc12	26	–	–	–
COC(=O)c1cc(NC(=O)NC2CCCCN(Cc3ccc(Cl)cc3)C2=O)cc(C(=O)OC)c1 (configuration not stated)	·	–	–	·
COc1ccc2c(c1)OC[C@H]1[C@H]2N2C(=O)CN(CC3CCCO3)C(=O)[C@@]2(C)[C@H]1c1ccccc1 (some centres not stated)	26	–	–	–
Nc1ccn([C@@H]2O[C@H](C(=O)NCCc3ccc(F)cc3)[C@@H](O)[C@H]2O)c(=O)n1	–	–	–	–
COc1ccc(N2CS(=O)CC2=O)cc1 (configuration not stated)	26.6	–	–	–
Clc1ccc(-n2c(Cc3cccs3)nnc2SC/C=C/c2ccccc2)cc1	·	–	–	·
O=C1C=C(NCc2ccco2)C2(CCCCC2)O1	22.7	–	–	–
O=C1c2sccc2-c2cccc3cccc1c23	–	–	–	–
Cc1nc(SCC(=O)N2CCOCC2)c2c(=O)n(C)c(=O)n(CC(C)C)c2n1	24	–	–	–
COc1ccc(C2CC(O)(c3ccccc3)Oc3cc(OC)ccc32)cc1 (configuration not stated)	26.4	–	–	–
CCN(CC)C(=O)c1[nH]cnc1C(=O)Nc1cccc(C)c1	26.6	–	–	–
Cn1c(=O)c2c(ncn2CC(COCc2ccccc2)OCc2ccccc2)n(C)c1=O (configuration not stated)	29.6	–	–	–
COc1ccc(-n2c(SCC(=O)Nc3ccc(Oc4ccccc4)cc3)nnc2-c2ccco2)cc1	·	–	–	·
COc1cc(O)c2c(c1)OC(C)(C)CC2=O	–	–	–	–
COC(=O)[C@@]1(C)[C@H]2C(=O)N(Cc3ccccc3)C(=O)[C@H]2[C@H]2CN=C(SCc3ccc(Cl)cc3)N21	–	–	–	–
Cc1ccc(CC(=O)NC2CCN(C)CC2)cc1	–	–	–	–
COc1ccccc1NS(=O)(=O)c1ccc(C)c(C(=O)Nc2ccc(S(=O)(=O)Nc3onc(C)c3C)cc2)c1	32.7	–	–	–
SMILES	CendR NRP1 mod	Tn7 DDE FP	Tn6 DDE FP	aDG glyco act
CC/C(=N\NC(=O)c1c[nH]c2ccccc12)c1cccs1	30	–	–	–
Cc1cc(C)n2c(SCC(=O)Nc3cccc(S(N)(=O)=O)c3)nnc2n1	24.2	–	–	–
CCC(=O)Nc1cccc(C(=O)/C=C/c2ccccc2)c1	–	–	–	–
CSCc1cc(C(=O)NC2CC2)c(N)s1	–	–	–	–
CC1(c2nnc(-c3ccc(F)cc3)o2)CC(c2c(Cl)cccc2Cl)=NO1 (configuration not stated)	29	–	–	–
COc1ccc(NC(=O)c2cc(-c3cccs3)on2)c(OC)c1	–	–	–	–
O=[N+]([O-])c1cc(S(=O)(=O)N2CCOCC2)ccc1OCc1cccc(Cl)c1	–	–	–	–
Cc1[nH]nc(N=CC2=C(O)CC(C)(C)CC2=O)c1-c1ccccc1	19!	–	–	–
COc1ccc(-c2nnc(SCC(=O)NN=C(C)c3cccc4ccccc34)n2-c2ccccc2)cc1	·	–	–	·
O=C(NC(=S)N1CCCCCC1)c1ccccc1	–	–	–	–
CC(=O)Nc1ccc(C(=O)Nc2cccc(S(=O)(=O)N(C)c3ccccc3)c2)cc1	26.0	–	–	–
CCCOC(=O)Nc1cc(OC)c(Cl)cc1OC	17	–	–	–
CC(C)(C)c1ccc(NC(=O)CSc2n[nH]c(=O)n2C2CC2)cc1	–	–	–	–
O=C(NNC(=O)c1ccccc1-n1cccc1)c1cccnc1	–	–	–	–
C[C@@H]1CN([C@H](C)CO)C(=O)CCCn2cc(nn2)CO[C@H]1CN(C)S(=O)(=O)c1ccc(-c2ccccc2)cc1	–	–	–	–
Cc1cccc(S(=O)(=O)NC(=O)C2(C)CCN2C(=O)c2ccccc2)c1 (configuration not stated)	–	–	–	–
CCOc1ccc2[nH]cc(C(=O)NCc3ccc(F)cc3)c(=O)c2c1	39.0	–	–	–
O=C(CNc1ccccc1)N/N=C/c1ccc([N+](=O)[O-])cc1	–	–	–	–
N#Cc1ccc(C(=O)Oc2coc(CSc3ncccn3)cc2=O)cc1	·	–	–	·
CC(C)CN(CC(C)C)C(=O)CSc1nc2cccnc2n1C	·	–	–	·
c1ccc(C(c2nnnn2Cc2ccco2)N2CCN(c3nc4ccccc4s3)CC2)cc1 (configuration not stated)	46	–	–	–
COC(=O)[C@H]1[C@@H](O)[C@@]2(O)c3c(OC)cc(OC)cc3O[C@@]2(c2ccc(OC)cc2)[C@@H]1c1ccc(F)cc1	·	–	–	·
CC(C)OP(=O)(c1ccc(N(C)C)cc1)C(Nc1ccccc1)c1ccccc1 (configuration not stated)	31	–	–	–
CC(NC(=O)[C@H](C)NC(=O)N1CCn2c1nc1ccccc12)c1ccccc1 (some centres not stated)	23.9	–	–	–
CSCCC(NS(=O)(=O)c1ccc2c(c1)OCCO2)C(=O)N(C)Cc1ccc(C)cc1 (configuration not stated)	36.7	–	–	–
CCC(=O)NCCCCNC(=O)CC	32.8	–	–	–
COc1ccccc1NC(=O)c1ccccc1Oc1ccccc1	26.5	–	–	–
